# According to ChEMBL document CHEMBL3526151, “Reversible disulfide formation of the glutamate carboxypeptidase II inhibitor E2072 results in prolonged systemic exposures in vivo” (Drug Metab Dispos, 2012):
# Key:
# [1] = Oral bioavailability in Sprague-Dawley rat at 0.1 mg/kg administered via gavage measured under fasted conditions by LC-MS/MS analysis; assay type: ADME, organism-based; details: in vivo
# [2] = Volume of distribution in Sprague-Dawley rat at 10 mg/kg, iv administered as bolus injection measured under fasted conditions by LC-MS/MS analysis; assay type: ADME, organism-based; parameters: dose 10 mg/kg, route intravenous; details: in vivo
# Procedure, shortened: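 Jugular-cannulated male Sprague-Dawley rats, 280–330 g, fasted overnight to 4 h post-dose. Single dose in 50 mM HEPES-buffered saline pH 7.4, by oral gavage or as tail-vein i.v. bolus. Blood into heparin/NEM tubes at 0–24 h. Plasma measured by LC-MS/MS; noncompartmental analysis; Tmax observed; Vd = dose/(AUCinf·λz).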
# Rattus norvegicus [3] = experiment: Elimination half life in Sprague-Dawley rat at 10 mg/kg, iv by LC-MS/MS analysis; assay type: ADME, organism-based; parameters: dose 10 mg/kg, route intravenous; details: in vivo
# Procedure, shortened: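 Male Sprague-Dawley rats received a single IV dose of either 10 mg/kg parent drug (n = 6) or 5 mg/kg homodisulfide (n = 5), in 50 mM HEPES-buffered saline, pH 7.4. Blood was collected into NEM-containing heparinized tubes for up to 7 days. Parent drug and homodisulfide in plasma were quantified by LC-MS/MS. Terminal t1/2β was calculated as 0.693/λz.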
# [4] = AUC(0 to last) in Sprague-Dawley rat at 0.1 mg/kg, iv administered as bolus injection measured under fasted conditions by LC-MS/MS analysis; assay type: ADME, organism-based; parameters: time 0 - last, dose 0.1 mg/kg, route intravenous; details: plasma
# Procedure, shortened: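 Male Sprague-Dawley rats (280–330 g), jugular vein cannulated, fasted overnight until 4 h post-dose. Single tail-vein bolus of 0.1, 1, 10 or 30 mg/kg in 50 mM HEPES buffered saline, pH 7.4. Blood drawn 0–24 h into heparin tubes containing NEM. Plasma quantified by LC-MS/MS after NEM derivatization. Noncompartmental analysis: AUClast by linear trapezoidal rule, Cl = dose/AUC0-∞. Mean ± S.D., n = 4–9.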
# [5] = Half life in Sprague-Dawley rat at 1 mg/kg, iv administered as bolus injection measured under fasted conditions by LC-MS/MS analysis; assay type: ADME, organism-based; parameters: dose 1 mg/kg, route intravenous; details: in vivo
# [6] = Apparent volume of distribution in cynomolgus monkey at 5 mg/kg, po by LC-MS/MS analysis; assay type: ADME, organism-based, Macaca fascicularis; parameters: dose 5 mg/kg, route oral; details: in vivo
# Procedure, shortened: (§1)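 Cynomolgus monkeys (n = 3) dosed orally at a nominal 5 mg/kg in TCEP-treated 50 mM HEPES solution. Blood taken via iliac or femoral arterial cannula up to 9 days into heparin/NEM tubes. Plasma analyzed by LC-MS/MS. Cl/F and Vd/F derived noncompartmentally.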
# [7] = Metabolic stability in cynomolgus monkey plasma assessed as compound remaining at 5 to 10 uM after 1 hr by LC-MS/MS analysis; assay type: ADME, cell-free, Macaca fascicularis; details: read-out: Stability
# Procedure, shortened: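 Compound at 5 and 10 µM was incubated at 37°C in Sprague-Dawley rat or cynomolgus monkey plasma. Aliquots taken at 0, 30 and 60 min were quenched with acetonitrile and analyzed by LC-MS/MS. Percent remaining = analyte/internal-standard area ratio at time t divided by that at time 0.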
# [8] = Oral bioavailability in cynomolgus monkey at 5 mg/kg by LC-MS/MS analysis; assay type: ADME, organism-based, Macaca fascicularis; details: in vivo
# Procedure, shortened: (§2)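 Cynomolgus monkeys (n = 3) received a nominal 5 mg/kg dose in 50 mM HEPES, TCEP-treated to prevent disulfide formation. Dosing was either an IV bolus via cephalic or saphenous vein or oral. Arterial cannula blood was collected into NEM-containing heparinized tubes for up to 9 days and analyzed by LC-MS/MS. Noncompartmental analysis gave t1/2 = 0.693/λz and F% = dose-normalized mean AUCinf p.o./i.v. ×100.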
# [9] = Cmax in Sprague-Dawley rat at 10 mg/kg, po administered via gavage measured under fed conditions by LC-MS/MS analysis; assay type: ADME, organism-based; parameters: dose 10 mg/kg, route oral; details: in vivo
# Procedure, shortened: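 Nonfasted male Sprague-Dawley rats given a single 10 mg/kg oral dose in 50 mM HEPES buffered saline, pH 7.4. Plasma collected 0.25–24 h into heparin/NEM tubes and assayed by LC-MS/MS. Noncompartmental parameters derived, including Cl/F and Vd/F. Mean ± S.D., n = 6–9.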
# Cynomolgus monkey = experiment: Apparent oral clearance in cynomolgus monkey at 5 mg/kg, po by LC-MS/MS analysis; assay type: ADME, organism-based, Macaca fascicularis; parameters: dose 5 mg/kg, route oral; details: in vivo; procedure, shortened: as §1
# Rattus norvegicus [10] = experiment: Analgesic activity in Sprague-Dawley rat chronic constriction injury model assessed as change in paw withdrawal latency at 10 mg/kg/day, po measured 4 days after drug treatment cessation (reference value: -2.85 +/-0.32 s); assay type: functional
# [11] = Drug recovery in cynomolgus monkey serum protein binding experiment; details: in vitro
# [12] = Cmax in cynomolgus monkey at 5 mg/kg, po by LC-MS/MS analysis; assay type: ADME, organism-based, Macaca fascicularis; parameters: dose 5 mg/kg, route oral; details: in vivo; procedure, shortened: as §2
# [13] = Phase 2 metabolic stability in human liver microsomes assessed as compound remaining at 10 uM measured for 1 hr by LC-MS/MS analysis in absence of cofactors; assay type: ADME; details: read-out: Stability
# Procedure, shortened: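 Cofactor-free controls were run for each microsomal incubation: 0.5 mg/ml liver microsomes with 10 µM compound, omitting cofactors, so that cofactor-independent degradation could be measured. Samples were taken up to 1 h, quenched with acetonitrile containing internal standard, and the percent remaining was determined by LC-MS/MS.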
# Rattus norvegicus [14] = experiment: Analgesic activity in Sprague-Dawley rat chronic constriction injury model assessed as change in paw withdrawal latency at 10 mg/kg/day, po (reference value: -3.11 +/-0.34 s); assay type: functional
# [15] = Cmax in Sprague-Dawley rat at 30 mg/kg, po administered via gavage measured under fasted conditions by LC-MS/MS analysis; assay type: ADME, organism-based; parameters: dose 30 mg/kg, route oral; details: in vivo
# Procedure, shortened: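 Fasted male Sprague-Dawley rats (280–330 g) received 0.1, 1, 10 or 30 mg/kg by oral gavage in 50 mM HEPES buffered saline, pH 7.4. Blood drawn at 0.25–24 h into heparin/NEM tubes; plasma analyzed by LC-MS/MS. Cmax taken as observed. AUC by linear trapezoidal rule with extrapolation by λz. Cl/F and Vd/F reported. Mean ± S.D., n = 4–9.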
# [16] = Phase 2 metabolic stability in human liver microsomes assessed as compound remaining at 10 uM measured for 1 hr by LC-MS/MS analysis; assay type: ADME; details: read-out: Stability
# Procedure, shortened: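 For glucuronidation, compound was preincubated at 37°C in 50 mM Tris-HCl, pH 7.5, with 0.5 mg/ml liver microsomes, 8 mM MgCl2 and 25 µg/ml alamethicin. Reactions were started in duplicate with 2 mM UDPGA (final). Samples were taken up to 1 h, quenched with acetonitrile containing internal standard, and compound disappearance was measured by LC-MS/MS.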
# [17] = Cmax in Sprague-Dawley rat plasma at 10 mg/kg, po administered as single dose by LC-MS/MS analysis; assay type: ADME, organism-based; parameters: dose 10 mg/kg, route oral
# Procedure, shortened: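 Male Sprague-Dawley rats were dosed orally with 10 mg/kg/day, either once or daily for 5 days; n = 4 per group. Blood was taken by cardiac puncture and liver, kidney, brain and sciatic nerve were collected at 0–8 h post-dose. Tissues were homogenized in PBS containing NEM at equal volume per gram. NEM-derivatized analyte was extracted with methanol and quantified by LC-MS/MS (1–5000 ng/ml). Cmax is the observed value.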
smiles,measurement,setting,value
O=C(O)c1cccc(-c2cccc(CCS)c2C(=O)O)c1,bioavailability,[1],17.4%
same,Vd,[2],1.43 L/kg
same,beta t1/2,Rattus norvegicus [3],105 h
same,AUC(0-t),[4],1800 ng·h/mL
same,half-life,[5],3.25 h
same,Vd/F,[6],0.79 L/kg
same,"remaining at 1 h, up to 10 µM",[7],> 90%
same,bioavailability,[8],39.1%
same,Cmax,[9],16200 ng/mL
same,CL/F,Cynomolgus monkey,0.95 mL/min/kg
same,Time,Rattus norvegicus [10],-1.36 s
same,Drug recovery,[11],80%
same,Cmax,[12],10500 ng/mL
same,"remaining at 1 h, 10 µM",[13],> 90%
same,Time,Rattus norvegicus [14],-0.55 s
same,Cmax,[15],13000 ng/mL
same,"remaining at 1 h, 10 µM",[16],> 90%
same,Cmax,[17],4920 ng/mL
